We go through four compounds from ChEMBL document CHEMBL4402576, “Discovery and Development of Small-Molecule Inhibitors of Glycogen Synthase” (J Med Chem, 2020).

pIC50, pKi: −log10 of the molar value. The source made the active and inactive calls. The calls are words filed in the database; no cut-off is given here.

In assay [1] the target is T1, Glycogen [starch] synthase, muscle (Homo sapiens, UniProt P13807).
T1 sequence (P13807 whole entry): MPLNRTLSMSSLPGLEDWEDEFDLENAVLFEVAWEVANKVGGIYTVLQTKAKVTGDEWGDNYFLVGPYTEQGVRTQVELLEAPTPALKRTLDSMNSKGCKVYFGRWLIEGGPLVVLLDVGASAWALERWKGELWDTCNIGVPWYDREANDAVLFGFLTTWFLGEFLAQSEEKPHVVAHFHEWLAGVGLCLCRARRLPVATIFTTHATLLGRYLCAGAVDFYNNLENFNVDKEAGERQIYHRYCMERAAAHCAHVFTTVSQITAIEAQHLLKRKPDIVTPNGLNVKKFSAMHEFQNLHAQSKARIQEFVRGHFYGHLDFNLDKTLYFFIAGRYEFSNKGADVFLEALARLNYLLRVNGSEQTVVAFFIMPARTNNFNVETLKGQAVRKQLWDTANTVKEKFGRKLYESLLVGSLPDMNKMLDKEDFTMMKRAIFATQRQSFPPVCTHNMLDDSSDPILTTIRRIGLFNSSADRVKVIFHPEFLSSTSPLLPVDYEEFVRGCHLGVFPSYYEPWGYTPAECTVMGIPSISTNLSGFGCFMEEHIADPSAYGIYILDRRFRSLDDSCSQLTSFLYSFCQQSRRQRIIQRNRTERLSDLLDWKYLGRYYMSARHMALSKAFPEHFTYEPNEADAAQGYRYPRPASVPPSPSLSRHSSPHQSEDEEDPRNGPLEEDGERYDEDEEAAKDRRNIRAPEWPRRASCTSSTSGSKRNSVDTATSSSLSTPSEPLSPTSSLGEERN
As to the kind of experiment: Competitive inhibition of C-terminal 6His-tagged human GYS1 using UDPG as substrate in presence of G-6-P by 14C-glucose incorporation based Michaelis-Menton plot analysis. The method, boiled down:
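Radiolabel transfer from UDP-[14C]glucose into glycogen. Inhibitor and UDPG concentrations were covaried. Data were fitted to competitive, non-competitive and uncompetitive models, and the model was chosen by goodness of fit and residuals. Controls contained 2% (v/v) DMSO. Values are mean ± SEM of three independent experiments, each in duplicate.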

Assay [2] deals with T2, Glycogen [starch] synthase, muscle (Rattus norvegicus) (UniProt A2RRU1).
T2 sequence (whole entry): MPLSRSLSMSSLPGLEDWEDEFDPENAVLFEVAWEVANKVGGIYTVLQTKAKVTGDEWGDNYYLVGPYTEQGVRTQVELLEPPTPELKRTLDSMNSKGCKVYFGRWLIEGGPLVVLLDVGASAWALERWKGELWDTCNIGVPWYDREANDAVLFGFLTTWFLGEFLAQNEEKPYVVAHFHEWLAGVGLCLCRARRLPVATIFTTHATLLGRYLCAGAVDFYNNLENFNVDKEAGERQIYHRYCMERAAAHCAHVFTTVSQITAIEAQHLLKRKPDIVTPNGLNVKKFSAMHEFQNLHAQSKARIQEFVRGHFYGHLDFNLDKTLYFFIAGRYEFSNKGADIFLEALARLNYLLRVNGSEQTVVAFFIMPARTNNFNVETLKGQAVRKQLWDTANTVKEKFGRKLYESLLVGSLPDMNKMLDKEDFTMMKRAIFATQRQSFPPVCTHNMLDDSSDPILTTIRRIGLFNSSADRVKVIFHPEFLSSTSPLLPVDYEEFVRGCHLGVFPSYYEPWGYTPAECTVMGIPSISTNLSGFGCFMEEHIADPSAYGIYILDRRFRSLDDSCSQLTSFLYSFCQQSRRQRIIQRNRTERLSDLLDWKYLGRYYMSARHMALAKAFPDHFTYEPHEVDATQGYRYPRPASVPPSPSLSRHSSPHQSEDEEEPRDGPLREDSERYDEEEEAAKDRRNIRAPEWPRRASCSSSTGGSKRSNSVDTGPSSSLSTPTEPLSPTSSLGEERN
Nature of the assay: Inhibition of glycogen synthase in rat-1 fibroblast cell lysates at 100 uM using 0.2 mM UDPG as substrate in presence of 1 mM G-6-P by 14C-glucose incorporation assay relative to control. The class given is subcellular. The conditions noted are these: Lysate. The method in brief:
(§1)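 Lysates came from HEK293 cells stably expressing PTG (5.5 mM glucose αMEM, 10% FBS, hygromycin) or from Rat-1 cells (25 mM glucose DMEM, 10% FBS), grown 3–4 days to confluency. Cells were lysed by freezing, scraping and sonication in Tris/EDTA/EGTA/NaF buffer with protease inhibitors and Triton. Assays used 0.15 mg/mL (HEK293-PTG) or 0.75 mg/mL (Rat-1) lysate in 50 mM Tris-HCl pH 7.8 with 6.7 mg/ml glycogen and 2% DMSO. Read-out was [14C]glucose incorporation relative to DMSO control, in triplicate.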

The nature of assay [3]: Inhibition of recombinant His-tagged yeast GYS2P expressed in Escherichia coli BL21(DE3) cells using UDPG as substrate in presence of 0.04 mM G-6-P by 14C-glucose incorporation assay. On the set-up: species or system Saccharomyces cerevisiae. The method, boiled down:
(§2)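 His-tagged yeast Gsy2p, expressed in E. coli BL21(DE3) and purified by Ni-NTA then Q-sepharose. Radiochemical incorporation of glucose into glycogen with 0.3 mM UDPG, with or without 0.04 mM G6P. Controls contained 2% (v/v) DMSO. IC50 was fitted by four-parameter logistic. Values are mean ± SEM of at least three independent experiments in duplicate.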

The target in assay [4] is T1, Glycogen [starch] synthase, muscle. Nature of the assay: Inhibition of C-terminal 6His-tagged wild type human GYS1 using UDPG as substrate in presence of 1 mM G-6-P by 14C-glucose incorporation assay. The method, boiled down: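 Full-length wild-type hGYS1 with C-terminal 6×His tag in place of the intein-chitin binding domain, Ni-NTA purified. Glucose transfer from UDP-[14C]glucose into glycogen with 0.2 mM UDPG and 1 mM G6P. Controls contained 2% (v/v) DMSO. IC50 was fitted by four-parameter logistic. Values are mean ± SEM of at least three independent experiments in duplicate.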

Assay [5] has as its target T3, Glycogen [starch] synthase, muscle (Homo sapiens) (UniProt P13807).
T3 sequence (whole entry): T1 sequence (P13807 whole entry)
Nature of the assay: Inhibition of glycogen synthase in human HEK293 cell lysates overexpressing mouse PTG at 100 uM using 0.2 mM UDPG as substrate in presence of 1 mM G-6-P by 14C-glucose incorporation assay relative to control. The class given is subcellular. The conditions noted are these: Lysate. The method, boiled down:
as §1

For assay [6], the species on record is Homo sapiens. As to the kind of experiment: Inhibition of C-terminal 6His-tagged human GYS1 delta634S8,11N mutant assessed as enzyme activity at 20 uM using UDPG as substrate in presence of 0.4 mM G-6-P by 14C-glucose incorporation assay relative to control. Also noted: scale not given: the % may be the effect or the level left.
Assay [7] relates to Saccharomyces cerevisiae. As to the kind of experiment: Inhibition of recombinant His-tagged yeast GYS2P expressed in Escherichia coli BL21(DE3) cells assessed as enzyme activity at 20 uM using UDPG as substrate in presence of G-6-P by 14C-glucose incorporation assay relative to control. On the set-up: scale not given: the % may be the effect or the level left.
Assay [8] is described as follows: Inhibition of recombinant yeast GYS2P Y513L mutant using UDPG as substrate in presence of 7.2 mM G-6-P by 14C-glucose incorporation assay. On the set-up: species or system Saccharomyces cerevisiae. The method in brief: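 Yeast Gsy2p Y513L mutant, purified like the wild type. Assayed by 14C-glucose incorporation into glycogen with UDPG under saturating 7.2 mM G6P. IC50 curves used triplicate measurements, with three experiments performed.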

Assay [9] concerns the target T3, Glycogen [starch] synthase, muscle (Homo sapiens). As to the kind of experiment: Inhibition of C-terminal 6His-tagged wild type human GYS1 assessed as enzyme activity at 20 uM using UDPG as substrate in presence of 1 mM G-6-P by 14C-glucose incorporation assay relative to control. On the set-up: scale not given: the % may be the effect or the level left.
Assay [10] in a line: Competitive inhibition of recombinant His-tagged yeast GYS2P expressed in Escherichia coli BL21(DE3) cells using UDPG as substrate in presence of G-6-P by 14C-glucose incorporation based Michaelis-Menton plot analysis. Also noted: species or system Saccharomyces cerevisiae. The method, boiled down: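 Ni-NTA then Q-Sepharose purified enzyme (5 μg/ml) assayed by radiolabelled glucose transfer from UDPG into glycogen. UDPG varied 0.2–8 mM with 7.2 mM G6P, covaried against fixed inhibitor levels, 2% (v/v) DMSO throughout. Data fitted to competitive, non-competitive and uncompetitive models, chosen by goodness-of-fit and residuals. Ki given as mean ± SEM of three independent experiments in duplicate.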

The species entered for assay [11] is Homo sapiens. As to the kind of experiment: Inhibition of C-terminal 6His-tagged human GYS1 delta634S8,11N mutant assessed as enzyme activity at 300 uM using UDPG as substrate in presence of 0.4 mM G-6-P by 14C-glucose incorporation assay relative to control. On the set-up: scale not given: the % may be the effect or the level left.
The nature of assay [12]: Competitive inhibition of recombinant His-tagged yeast GYS2P expressed in Escherichia coli BL21(DE3) cells using UDPG as substrate in absence of G-6-P by 14C-glucose incorporation based Michaelis-Menton plot analysis. On the set-up: species or system Saccharomyces cerevisiae. The method in brief:
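Yeast Gsy2p at 5 μg/ml in a 14C-glucose incorporation assay. UDPG was varied from 0.2 to 8 mM without G6P, and inhibitor was covaried up to 0.8 mM. Data were fitted to competitive, non-competitive and uncompetitive models, and the model was chosen by goodness of fit and residuals. Controls contained 2% (v/v) DMSO. Values are mean ± SEM of three independent experiments in duplicate.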

Assay [13] in a line: Inhibition of C-terminal 6His-tagged human GYS1 delta634S8,11N mutant using UDPG as substrate in presence of 0.4 mM G-6-P by 14C-glucose incorporation assay. The method in brief:
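Truncated hGYS1 (residues 635–737 deleted, Ser8/Ser11→Asn, C-terminal 6×His, Ni-NTA purified; activation state ~0.2). Radiolabelled glucose incorporation into glycogen with 0.2 mM UDPG and 0.4 mM G6P. Controls contained 2% (v/v) DMSO. IC50 was fitted by four-parameter logistic. Values are mean ± SEM of at least three independent experiments in duplicate.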

The nature of assay [14]: Inhibition of recombinant His-tagged yeast GYS2P expressed in Escherichia coli BL21(DE3) cells using UDPG as substrate in absence of G-6-P by 14C-glucose incorporation assay. Also noted: species or system Saccharomyces cerevisiae. The method in brief: as §2
Assay [15] relates to Saccharomyces cerevisiae. Nature of the assay: Inhibition of recombinant His-tagged yeast GYS2P expressed in Escherichia coli BL21(DE3) cells assessed as enzyme activity at 300 uM using UDPG as substrate in presence of G-6-P by 14C-glucose incorporation assay relative to control. On the set-up: scale not given: the % may be the effect or the level left.
The target of assay [16] is T2, Glycogen [starch] synthase, muscle (Rattus norvegicus). As to the kind of experiment: Inhibition of glycogen synthase in rat-1 fibroblast cell lysates at 100 uM using 0.2 mM UDPG as substrate in presence of 1 mM G-6-P by 14C-glucose incorporation assay. The note with it: Lysate. The class given is subcellular. The method in brief:
as §1

Assay [17] has as its target T3, Glycogen [starch] synthase, muscle (Homo sapiens). As to the kind of experiment: Inhibition of glycogen synthase in human HEK293 cell lysates overexpressing mouse PTG at 100 uM using 0.2 mM UDPG as substrate in presence of 1 mM G-6-P by 14C-glucose incorporation assay. The assay is classed as subcellular. The conditions noted are these: Lysate. The method, boiled down: as §1

For assay [18], the species on record is Homo sapiens. As to the kind of experiment: Inhibition of C-terminal 6His-tagged human GYS1 delta634S8,11N mutant at 100 uM using UDPG as substrate in presence of 0.4 mM G-6-P by 14C-glucose incorporation assay relative to control.
The target of assay [19] is T3, Glycogen [starch] synthase, muscle (Homo sapiens). Nature of the assay: Inhibition of C-terminal 6His-tagged wild type human GYS1 assessed as enzyme activity at 300 uM using UDPG as substrate in presence of 1 mM G-6-P by 14C-glucose incorporation assay relative to control. On the set-up: scale not given: the % may be the effect or the level left.

Usually pKi stands for −log10 of the Ki, conventionally taken in molar units. The inhibition is the drop in the measured response relative to a control, in per cent. Usually pIC50 stands for the negative decadic logarithm of the IC50, by convention in mol/L. For the compound `Oc1ccc(-c2c(-c3ccc(O)c(O)c3O)n[nH]c2C(F)(F)F)cc1`, the pKi in assay [1] is 5.88. The inhibition in assay [2] and in [5] was 100% throughout. Also, the pIC50 in [3] was 5.10; in assay [4] it was 5.56; in [8], 4.47. The Activity in the assay filed under Homo sapiens [6] is -1.01%; in the assay on Saccharomyces cerevisiae [7], 0.97%; in [9] it was -0.26%.
As to `O=c1ccn([C@@H]2O[C@H](COP(=O)(O)OP(=O)(O)O)[C@@H](O)[C@H]2O)c(=O)[nH]1` [URIDINE_DIPHOSPHATE], in [10], the pKi is 3.46.
With `COc1cc(-c2c(-c3ccccc3)ncn2CCC2CCCN2C)ccc1O` (racemic), the Activity in the assay listed under Homo sapiens [11] turned out to be 46.5%; in the assay with Saccharomyces cerevisiae [15], 36.5%; in [19] it was 77.1%. Further, the negative logarithm of the Ki (pKi) was 3.54 in assay [12] and 3.43 in [10]. Besides, the pIC50 was 3.79 in assay [13], 3.58 in [3], 3.06 in [4] and 3.55 in [14]. Moreover, the inhibition entry in assay [16] and in assay [17] was “inactive” throughout. Further, the inhibition in the assay filed under Homo sapiens [18] was over 20%.
For `O=C(O)CCc1ccc(-c2ccccc2)n1-c1ccc(O)cc1`, the Activity in the assay listed under Homo sapiens [11] was 40.1%; with Saccharomyces cerevisiae [15], 40.1%; in assay [19] it was 58.9%. Also, the pIC50 in assay [4] was 3.42. In addition, the inhibition result in assay [16] and in assay [17] was “inactive” throughout.
